# Shown are actives, neighbours in structure and some others; about 1.6% of the full set was active somewhere.
# NR2E3 ag-1: NR2E3 agonists in two-hybrid cells, primary screen, cell-based, luminescence, CHO-S, Gal4-NCOR/VP16-NR2E3 | inhibition of corepressor binding, % at 3.98 µM | luciferase | AID 602229, 2012 | 360,000 compounds, 0.35% hits | Photoreceptor-specific nuclear receptor (Homo sapiens), Q9Y5X4;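 active = inhibition above the mean of all tested compounds plus 3 SD, cut at about 70% in these data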;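 note: 0% = DMSO with NR2E3 transfected cells and 100% = cells lacking NR2E3 construct; higher means lower luciferase signal from less NR2E3 corepressor binding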
# Target sequence (Q9Y5X4 whole entry, looked up, the tested form may be a part): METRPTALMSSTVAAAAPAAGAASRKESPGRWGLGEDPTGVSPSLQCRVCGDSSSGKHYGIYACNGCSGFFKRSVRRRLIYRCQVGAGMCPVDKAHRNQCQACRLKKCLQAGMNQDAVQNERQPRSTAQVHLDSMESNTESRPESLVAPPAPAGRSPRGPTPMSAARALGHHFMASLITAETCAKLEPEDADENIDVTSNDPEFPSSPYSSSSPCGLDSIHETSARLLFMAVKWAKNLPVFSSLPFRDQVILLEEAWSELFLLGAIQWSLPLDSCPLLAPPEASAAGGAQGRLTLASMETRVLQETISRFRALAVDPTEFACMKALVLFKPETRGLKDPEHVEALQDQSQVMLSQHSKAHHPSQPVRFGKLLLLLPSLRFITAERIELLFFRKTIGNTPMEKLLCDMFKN
# PG9 Ab binder: binders of HIV-1 gp120 antibody PG9, primary screen, biochemical, TR-FRET | 360,000 compounds, 0.43% hits | HIV-1 gp120 / PG9 antibody interaction | TR-FRET gp120-PG9 antibody binding | inhibition, % at 6.7 µM; in the data active = inhibition above about 8.5%
# NR1D1 modulator: modulators of Rev-erb alpha DNA binding, primary screen, biochemical, FITC-DNA, fluorescence polarization, uHTS. Rev-erbα–FITC-DNA binding, 90 min. activity, % at 10 µM. 370,000 compounds, 0.79% hits;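 active = activity above about 14%, limit read from the data; passing the limit was not always enough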;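 note: 0% = DMSO wells with 35 nM protein and 100% = DMSO wells with 750 nM protein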
# VLA-4 inh: inhibition in human VLA-4 binding assay, primary screen, VLA-4 allosteric modulator project, MLPCN library, flow cytometry, VLA-4 expressing cells | Integrin alpha-4 (Homo sapiens), P13612 | ligand binding flow cytometry | inhibition, % (about 7 µM as worked out from the volumes in the protocol) | 330,000 compounds, 0.2% hits; in the data active = inhibition above about 50%
# NR2E3 ag-2: inhibitors of NR2E3-RetCOR corepressor binding, primary screen, NR2E3 agonist project, biochemical, TR-FRET, GST-NR2E3, biotin-RetCOR | 1536-well | inhibition of corepressor binding, % at 4.78 µM | 320,000 compounds, 0.12% hits | AID 2300, 2010;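 active = percent inhibition above the cutoff of mean plus 3 SD of all tested compounds, set per screening campaign, cut at about 20% in these data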;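 note: 0% = DMSO wells and 100% = biotin wells as full block of FRET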
#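 Test system: GST-NR2E3 and biotin-RetCOR proteins | Quantity: 1.35 nM GST-tagged NR2E3 final | Medium: Tris pH 7.5 | Also added: 7 nM biotin-RetCOR | Dosing: Compound at 4.8 µM, single dose | Timing: 5 h at 4 °C | Detection: Time-resolved FRET | Read-out basis: Percent inhibition | Benchmarks: Biotin wells as high control, 0.6% DMSO wells as low control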
# VLA-4 mod pick: retest of VLA-4 allosteric modulators, confirmation, cell-based, cherry-picked plates, U937, HUTS-21 LIBS antibody; shares compounds with VLA-4 inh; U937 cells, HUTS-21 LIBS mAb binding, flow cytometry; LDV ligand present at threefold Kd; inhibition, % at 6.7 µM; 1,300 compounds, 2% hits; in the data active = inhibition above about 40%;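 note: 0% = ligand without compound and 100% = no ligand background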
# NR2E3 ag confirm: NR2E3 agonist confirmation in cells, cell-based, luminescence, CHO-S two-hybrid. 2,300 compounds, 51% hits. inhibition, % at 3.98 µM. CHO-S mammalian two-hybrid NR2E3-NCOR, luciferase luminescence. AID 624378, 2012. shares compounds with NR2E3 ag-1;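 active = average inhibition above a cutoff equal to the mean inhibition of all tested compounds plus one SD, cut at about 70% in these data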;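 note: 0% = DMSO in NR2E3 cells and 100% = DMSO in cells lacking NR2E3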
# GAL4-VP16 luc: GAL4-VP16 reporter modulators, confirmation, counter-screen for NR2E3 agonist project, cell-based, luminescence, CHO-S, high throughput | CHO-S GAL4-VP16 luciferase reporter | shares compounds with NR2E3 ag-1 | 2,300 compounds, 29% hits | AID 624379, 2012 | inhibition, % at 3.98 µM;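 active = mean inhibition above a cutoff equal to the average over all tested compounds plus one standard deviation, cut at about 70% in these data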;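 note: luciferase from a UAS reporter driven by GAL4-VP16 transactivation; 0% = DMSO with VP16-transfected cells and 100% = DMSO with cells lacking VP16; higher means less reporter light so more repression of VP16 activity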
# PG9 binder conf: binders of anti-gp120 antibody PG9, confirmation, biochemical, TR-FRET; shares compounds with PG9 Ab binder; TR-FRET PG9 antibody binding; inhibition, % at 6.7 µM; 1,500 compounds, 90% hits; AID 651571, 2012; in the data active = inhibition above about 9%
# PGV04 counter: binders of control antibody PGV04, counter-screen for PG9 antibody binder project, biochemical, TR-FRET, distinct HIV envelope site; shares compounds with PG9 Ab binder; TR-FRET PGV04 antibody-gp120 binding; inhibition, % at 6.7 µM; 1,500 compounds, 95% hits; AID 651604, 2012; in the data active = inhibition above about 9.5%
# * = called active by the depositor; . = no result given.
SMILES,NR2E3 ag-1,PG9 Ab binder,NR1D1 modulator,VLA-4 inh,NR2E3 ag-2,NR2E3 ag confirm,GAL4-VP16 luc,others
O=c1c(Sc2ccccc2)c(C(F)(F)F)[nH]n1-c1ccccc1,56.9,-1.7,-2.3,5.5,2.9,97.3*,74.0*,
COc1cc(C(O)c2nc(-c3ccc(N(C)C)cc3)cs2)ccc1F (centres undefined),49.7,.,.,.,.,32.8,42.0,
CCOC(=O)c1c(C)[nH]c(C(=O)C(C)OC(=O)c2cccc(OCc3c(C)noc3C)c2)c1C (centres undefined),76.4*,-4.0,5.9,1.9,-2.5,83.1*,64.4,
CC(=O)O[C@H]1CC2CCC3C(CC[C@@]4(C)C3C[C@H]([N+]3(C)CCCCC3)[C@@H]4OC(C)=O)[C@@]2(C)C[C@@H]1[N+]1(C)CCCCC1 (some centres undefined),.,.,-5.9,.,.,.,.,
Cc1ccc2nsnc2c1S(=O)(=O)N(Cc1ccco1)Cc1cc2ccc(C)c(C)c2[nH]c1=O,-1.2,3.1,-5.1,.,.,.,.,
CCOc1ccc(Nc2nc3c(C)cccc3cc2C#N)cc1,-1.7,11.7*,9.7,-34.2,1.8,.,.,PG9 binder conf=15.5*;PGV04 counter=26.3*
CC1=C(C(=O)NC2CCCc3c2cnn3-c2cccc(C)c2C)OCCO1 (centres undefined),80.2*,0.9,3.5,-13.8,0.8,73.0*,66.7,
CCCCCCCCCCCCCCCCCCCCCCCCCCCCO,.,.,-4.9,.,.,.,.,
COc1ccc(S(=O)(=O)N(C)CC(=O)NCc2ccccc2)cc1OC,-2.8,-0.2,-3.8,15.4,-1.0,.,.,VLA-4 mod pick=-1.4
Oc1ccccc1C=NNC(=S)NC1CC2C=CC1C2 (centres undefined),57.3,-0.8,3.4,.,.,-90.2,-98.0,
CCCNC(=O)c1ccccc1NC(=O)COc1ccc(OC)cc1,-11.1,2.0,4.5,.,-2.5,.,.,VLA-4 mod pick=-8.9
Cc1ccc(/C=C2/CNC/C(=C/c3ccc(C)cc3)C2=O)cc1,65.0,-0.4,3.8,.,.,15.2,-10.0,
COc1cccc(NS(=O)(=O)c2ccc3c(c2)CCN3C(C)=O)c1,67.1,-0.8,-7.0,-7.1,-1.1,61.8,59.4,
Cc1ccc(NC(=O)OCc2cc(-c3ccccc3)on2)cc1,-35.7,0.0,-2.7,10.9,-0.2,.,.,
Nc1nc(F)nc2c1ncn2[C@@H]1O[C@H](CO)[C@@H](O)[C@H]1O,103.3*,0.3,-0.6,6.2,3.2,99.9*,99.0*,VLA-4 mod pick=1.2
CC(C)(C)C(=O)Nc1ccc(N=Nc2ccccc2)cc1,55.9,0.1,4.0,-0.4,1.1,25.8,-22.8,
Cc1ccc(S(=O)(=O)N2[C@@H](c3ccc(C(C)(C)C)cc3)C(C(=O)O)=CC[C@H]2c2cccs2)cc1,51.4,0.0,0.4,60.1*,.,-4.5,-5.5,VLA-4 mod pick=2.0
O=C(NCCc1nc2ccccc2n1C/C=C/c1ccccc1)C1CCCCC1,.,.,6.6,.,.,.,.,
Cc1cc(N2CCCC2=O)cc(C)c1S(=O)(=O)NCCOc1ccccc1,16.0,1.4,2.4,13.2,-0.5,.,.,
N#Cc1c(SCC(=O)O)nc(-c2ccccc2)c2c1CCCC2,-5.4,13.0*,-6.9,94.5*,8.6,.,.,VLA-4 mod pick=-0.2;PG9 binder conf=18.6*;PGV04 counter=23.6*
CCn1c2ccccc2c2cc(NC(=O)c3cc(OC)cc(OC)c3)ccc21,51.2,-1.3,4.7,46.6,2.8,-4.0,8.6,VLA-4 mod pick=31.5
CN(Cc1cccs1)c1ncnc2ccc(-c3ccc4c(c3)OCO4)cc12,.,.,-3.0,.,.,.,.,
Cc1ccc(OCCNS(=O)(=O)c2ccc(N3CCCC3=O)cc2)cc1C,93.5*,-0.7,-1.8,1.6,6.4,97.8*,85.2*,
CCOC(=O)c1cnc2c(-c3ccc(Cl)cc3)c(C)nn2c1N,5.9,-2.4,-1.4,13.4,2.3,.,.,
Cn1nc(CC(=O)Nc2ccc(N3CCN(C(=O)OC(C)(C)C)CC3)cc2)c2ccccc2c1=O,75.7*,-0.4,-4.1,4.2,-3.0,90.1*,79.1*,
SMILES,NR2E3 ag-1,PG9 Ab binder,NR1D1 modulator,VLA-4 inh,NR2E3 ag-2,NR2E3 ag confirm,GAL4-VP16 luc,others
CC(C)CCN(CC(=O)NCc1ccc(F)cc1)S(=O)(=O)c1ccccc1F,14.3,-0.3,-4.2,1.4,-2.7,.,.,VLA-4 mod pick=0.0
O=C(CCC(=O)OCC(=O)c1ccccc1)Nc1cccc2cccnc12,21.5,0.5,4.1,-196.8,1.8,.,.,
O=C(Nc1nc2c(Br)cc(Br)cc2c(=O)s1)c1ccco1,18.8,30.0*,0.8,-0.3,-0.1,.,.,PG9 binder conf=57.5*;PGV04 counter=63.2*
COc1ccc(OC)c(S(=O)(=O)N2CCCC(C(=O)Nc3c(C)n(C)n(-c4ccccc4)c3=O)C2)c1 (centres undefined),.,.,-4.1,.,.,.,.,
COc1ccc(C2CCCN2C(=O)Nc2ccc(C)c(C)c2)cc1OC (centres undefined),-7.6,1.1,3.9,12.6,1.1,.,.,
CCC(=O)c1cn(CC(=O)Nc2ccc(C)cc2)c2ccccc12,-12.8,11.4*,15.8,4.9,6.9,.,.,VLA-4 mod pick=2.0;PG9 binder conf=12.9*;PGV04 counter=17.5*
CCOc1ccc(CC(=O)Nc2c(C(=O)Nc3ccccc3)oc3ccccc23)cc1OCC,-15.5,23.4*,12.7,3.5,4.7,.,.,PG9 binder conf=21.7*;PGV04 counter=33.4*
CC[C@@H]1C=C(C(=O)O)[C@H](c2ccc(C)cc2)N1S(=O)(=O)c1ccc(C)cc1,-22.7,-2.2,-1.7,36.3,.,.,.,VLA-4 mod pick=-0.1
Cc1cc(C(=O)COC(=O)c2cccnc2Cl)c(C)n1CC1CCCO1 (centres undefined),60.3,-1.6,-2.0,22.1,9.1,46.5,9.7,
COCC(C)n1c(C)cc(C(=O)CSc2nc3ccccc3c(=O)[nH]2)c1C (centres undefined),51.0,0.3,-2.3,-77.9,1.3,63.8,52.0,
CC1(C(=O)NS(=O)(=O)c2cccc(Cl)c2)CCN1C(=O)CC1CC1 (centres undefined),4.4,0.3,-3.4,.,.,.,.,
COc1ccc(Cl)cc1Cn1c(C)c(C(=O)NCc2cccc(Cl)c2)sc1=O,76.5*,-2.6,-7.5,.,.,74.8*,4.3,
